Experimental data pooled from the literature.
Each line is one published result; the experiments were not run side by side.
Effect on: binding
CDK4 with cyclin D3: Cyclin-dependent kinase 4, with cyclin D3 (CDK4, Homo sapiens, UniProt P11802)
CDK4: Cyclin-dependent kinase 4 (CDK4, Homo sapiens, UniProt P11802)
CDK4 with cyclin D1: Cyclin-dependent kinase 4, with cyclin D1 (CDK4, Homo sapiens, UniProt P11802)

Cc1cc(S(=O)(=O)N[C@H]2CC[C@H](CN3CCN(c4ccc(C5CCC(=O)NC5=O)cc4F)CC3)CC2)ccc1Nc1ncc(C(F)(F)F)c(N2CCC[C@](C)(O)C2)n1 (stereo partly drawn)  remaining binding (CDK4 with cyclin D3; competition with immobilised ligand; 1 µM): 52%
CCCCC(=O)Nc1ccc(-c2ccc3ncn(CCC)c(=O)c3c2)cn1  remaining binding (CDK4 with cyclin D3; competition with immobilised ligand; 0.5 µM): 95%
C1=C/COCc2cc(ccc2OCCN2CCCC2)Nc2nccc(n2)-c2cccc(c2)COC/1  remaining binding (CDK4; 0.1 µM): 99%
COc1ccc2[nH]c3c4[nH]c5ccc(OC)cc5c4c4c(c3c2c1)C(=O)NC4=O  remaining binding (CDK4; 1 µM): 100%
C[C@]1(O)CCCN(c2nc(Nc3ccc(S(=O)(=O)N[C@H]4CC[C@H](CN5CCN(c6ccc(C7CCC(=O)NC7=O)cc6F)CC5)CC4)cc3F)ncc2C(F)(F)F)C1 (stereo partly drawn)  remaining binding (CDK4; competition with immobilised ligand; 1 µM): 97%
Cc1ccc(NC(=O)c2ccnc(C(F)(F)F)c2)cc1-c1cc(OCCO)nc(N2CCOCC2)c1  remaining binding (CDK4 with cyclin D1; 1 µM): 97%
CNS(=O)(=O)c1ccc(Nc2ncc(C(F)(F)F)c(N3CCC[C@](C)(O)C3)n2)c(C)c1  remaining binding (CDK4 with cyclin D3; competition with immobilised ligand; 1 µM): 33%
CN1CCN(C(=O)c2ccc(NC(=O)Nc3ccc(N(C)c4ccnc(Nc5ccc(CS(C)(=O)=O)cc5)n4)cc3)cc2)CC1  remaining binding (CDK4 with cyclin D1; 1 µM): 77%
COc1ccc2oc(-c3ccc4nc(N)oc4c3)c/c(=N\c3ccccc3NC(=O)CCN)c2c1  remaining binding (CDK4 with cyclin D3; 1 µM): 93%
